Measured values taken from ChEMBL document CHEMBL1944580, “Synthesis of novel sulfonamide-1,2,4-triazoles, 1,3,4-thiadiazoles and 1,3,4-oxadiazoles, as potential antibacterial and antifungal agents. Biological evaluation and conformational analysis studies” (2012).
≈ marks a conversion by molar mass, not a printed value.

How the values were obtained:
Salmonella typhimurium [1] = assay: Antibacterial activity against Salmonella Typhimurium ATCC 13311 treated for 24 hrs followed by sub-cultivated for 72 hrs by micro dilution method; format: functional, Salmonella enterica subsp. enterica serovar Typhimurium; details: Salmonella enterica
How it was run: (§1)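 2 µl from each well was serially subcultured into 100 µl fresh broth per well and incubated a further 72 h. MBC is the lowest concentration with no visible growth, taken as 99.5% killing of the original inoculum. Streptomycin and ampicillin were the positive controls.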

Listeria monocytogenes [2] = assay: Antibacterial activity against Listeria monocytogenes NCTC 7973 treated for 24 hrs followed by sub-cultivated for 72 hrs by micro dilution method; format: functional; how it was run: as §1
Enterobacter cloacae [3] = assay: Antibacterial activity against Enterobacter cloacae human isolate treated for 24 hrs followed by sub-cultivated for 72 hrs by micro dilution method; format: functional; how it was run: as §1
Listeria monocytogenes [4] = assay: Antibacterial activity against Listeria monocytogenes NCTC 7973 after 24 hrs by micro dilution method; format: functional; details: NCTC 7973, 24 h
How it was run: (§2)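 Microdilution MIC in 96-well plates. Bacterial suspensions adjusted in sterile saline to 1.0 × 10^5 CFU/ml, giving 1.0 × 10^4 cfu per well in LB broth. Compounds tested at up to 1 mg/ml. Plates incubated 24 h. MIC taken as the lowest concentration with no visible growth under a binocular microscope. OD at 655 nm was also read against a blank and the positive control. Streptomycin and ampicillin were the positive controls.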

Escherichia coli [5] = assay: Antibacterial activity against Escherichia coli ATCC 35210 after 24 hrs by micro dilution method; format: functional; details: ATCC 35210, 24 h; how it was run: as §2
Micrococcus flavus [6] = assay: Antibacterial activity against Micrococcus flavus ATCC 10240 after 24 hrs by micro dilution method; format: functional; details: ATCC 10240, 24 h; how it was run: as §2
Micrococcus flavus [7] = assay: Antibacterial activity against Micrococcus flavus ATCC 10240 treated for 24 hrs followed by sub-cultivated for 72 hrs by micro dilution method; format: functional; how it was run: as §1
Escherichia coli [8] = assay: Antibacterial activity against Escherichia coli ATCC 35210 treated for 24 hrs followed by sub-cultivated for 72 hrs by micro dilution method; format: functional; how it was run: as §1
Pseudomonas aeruginosa [9] = assay: Antibacterial activity against Pseudomonas aeruginosa ATCC 27853 treated for 24 hrs followed by sub-cultivated for 72 hrs by micro dilution method; format: functional; how it was run: as §1
Staphylococcus aureus [10] = assay: Antibacterial activity against Staphylococcus aureus ATCC 6538 after 24 hrs by micro dilution method; format: functional; details: ATCC 6538, 24 h; how it was run: as §2
Enterobacter cloacae [11] = assay: Antibacterial activity against Enterobacter cloacae human isolate after 24 hrs by micro dilution method; format: functional; how it was run: as §2
Staphylococcus aureus [12] = assay: Antibacterial activity against Staphylococcus aureus ATCC 6538 treated for 24 hrs followed by sub-cultivated for 72 hrs by micro dilution method; format: functional; how it was run: as §1
Salmonella typhimurium [13] = assay: Antibacterial activity against Salmonella Typhimurium ATCC 13311 after 24 hrs by micro dilution method; format: functional, Salmonella enterica subsp. enterica serovar Typhimurium; details: Salmonella enterica, ATCC 13311, 24 h; how it was run: as §2
Bacillus cereus [14] = assay: Antibacterial activity against Bacillus cereus clinical isolate treated for 24 hrs followed by sub-cultivated for 72 hrs by micro dilution method; format: functional; how it was run: as §1
Bacillus cereus [15] = assay: Antibacterial activity against Bacillus cereus clinical isolate after 24 hrs by micro dilution method; format: functional; how it was run: as §2
Pseudomonas aeruginosa [16] = assay: Antibacterial activity against Pseudomonas aeruginosa ATCC 27853 after 24 hrs by micro dilution method; format: functional; details: ATCC 27853, 24 h; how it was run: as §2
Aspergillus niger [17] = assay: Antifungal activity against Aspergillus niger ATCC 6275 after 72 hrs by serial dilution method; format: functional; details: ATCC 6275, 72 h
How it was run: (§3)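 Modified microdilution MIC. Spores were washed from malt agar cultures with sterile 0.85% saline containing 0.1% Tween 80 and adjusted to about 1.0 × 10^5 per 100 µl well in malt broth. Compounds were dissolved in DMSO (1 mg/ml). Plates incubated 72 h at 28 °C. MIC is the lowest concentration with no visible growth under a binocular microscope. Bifonazole and ketoconazole were the references.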

Aspergillus versicolor [18] = assay: Antifungal activity against Aspergillus versicolor ATCC 11730 treated for 72 hrs followed by sub-cultivated for 5 days by serial dilution method; format: functional
How it was run: (§4)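 MFC obtained after the 72 h, 28 °C malt-broth microdilution (spore inoculum about 1.0 × 10^5 per well, compounds from 1 mg/ml DMSO). 2 µl was serially subcultured into 100 µl broth per well and incubated a further 5 days at 28 °C. MFC is the lowest concentration with no visible growth, taken as 99.5% killing of the original inoculum.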

Aspergillus flavus [19] = assay: Antifungal activity against Aspergillus flavus ATCC 9643 treated for 72 hrs followed by sub-cultivated for 5 days by serial dilution method; format: functional; how it was run: as §4
Talaromyces funiculosus [20] = assay: Antifungal activity against Penicillium funiculosum ATCC 36839 treated for 72 hrs followed by sub-cultivated for 5 days by serial dilution method; format: functional; how it was run: as §4
Aspergillus niger [21] = assay: Antifungal activity against Aspergillus niger ATCC 6275 treated for 72 hrs followed by sub-cultivated for 5 days by serial dilution method; format: functional; how it was run: as §4
Fulvia fulva [22] = assay: Antifungal activity against Fulvia fulva after 72 hrs by serial dilution method; format: functional; how it was run: as §3
Aspergillus versicolor [23] = assay: Antifungal activity against Aspergillus versicolor ATCC 11730 after 72 hrs by serial dilution method; format: functional; details: ATCC 11730, 72 h; how it was run: as §3
Aspergillus flavus [24] = assay: Antifungal activity against Aspergillus flavus ATCC 9643 after 72 hrs by serial dilution method; format: functional; details: ATCC 9643, 72 h; how it was run: as §3
Aspergillus fumigatus [25] = assay: Antifungal activity against Aspergillus fumigatus human isolate after 72 hrs by serial dilution method; format: functional; how it was run: as §3
Trichoderma viride [26] = assay: Antifungal activity against Trichoderma viride IAM 5061 treated for 72 hrs followed by sub-cultivated for 5 days by serial dilution method; format: functional; how it was run: as §4
Talaromyces funiculosus [27] = assay: Antifungal activity against Penicillium funiculosum ATCC 36839 after 72 hrs by serial dilution method; format: functional; details: ATCC 36839, 72 h; how it was run: as §3
Penicillium ochrochloron [28] = assay: Antifungal activity against Penicillium ochrochloron ATCC 9112 treated for 72 hrs followed by sub-cultivated for 5 days by serial dilution method; format: functional; how it was run: as §4
Fulvia fulva [29] = assay: Antifungal activity against Fulvia fulva treated for 72 hrs followed by sub-cultivated for 5 days by serial dilution method; format: functional; how it was run: as §4
Trichoderma viride [30] = assay: Antifungal activity against Trichoderma viride IAM 5061 after 72 hrs by serial dilution method; format: functional; details: IAM 5061, 72 h; how it was run: as §3
Penicillium ochrochloron [31] = assay: Antifungal activity against Penicillium ochrochloron ATCC 9112 after 72 hrs by serial dilution method; format: functional; details: ATCC 9112, 72 h; how it was run: as §3
Aspergillus fumigatus [32] = assay: Antifungal activity against Aspergillus fumigatus human isolate treated for 72 hrs followed by sub-cultivated for 5 days by serial dilution method; format: functional; how it was run: as §4

Row | Structure (SMILES) | MBC (Salmonella typhimurium [1]) [µM] | MBC (Listeria monocytogenes [2]) [µM] | MBC (Enterobacter cloacae [3]) [µM] | MIC (Listeria monocytogenes [4]) [µM] | MIC (Escherichia coli [5]) [µM] | MIC (Micrococcus flavus [6]) [µM] | MBC (Micrococcus flavus [7]) [µM] | MBC (Escherichia coli [8]) [µM] | MBC (Pseudomonas aeruginosa [9]) [µM] | MIC (Staphylococcus aureus [10]) [µM] | MIC (Enterobacter cloacae [11]) [µM] | MBC (Staphylococcus aureus [12]) [µM] | MIC (Salmonella typhimurium [13]) [µM] | MBC (Bacillus cereus [14]) [µM] | MIC (Bacillus cereus [15]) [µM] | MIC (Pseudomonas aeruginosa [16]) [µM] | MIC (Aspergillus niger [17]) [µM] | MFC (Aspergillus versicolor [18]) [µM] | MFC (Aspergillus flavus [19]) [µM] | MFC (Talaromyces funiculosus [20]) [µM] | further results
1 | CC1(C)S[C@@H]2[C@H](NC(=O)[C@H](N)c3ccccc3)C(=O)N2[C@H]1C(=O)O [AMPICILLIN] | 490 (≈ 171 µg/mL) | 490 (≈ 171 µg/mL) | 490 (≈ 171 µg/mL) | 370 (≈ 129 µg/mL) | 370 (≈ 129 µg/mL) | 250 (≈ 87.4 µg/mL) | 370 (≈ 129 µg/mL) | 740 (≈ 259 µg/mL) | 1240 (≈ 433 µg/mL) | 250 (≈ 87.4 µg/mL) | 370 (≈ 129 µg/mL) | 370 (≈ 129 µg/mL) | 250 (≈ 87.4 µg/mL) | 370 (≈ 129 µg/mL) | 250 (≈ 87.4 µg/mL) | 740 (≈ 259 µg/mL) | – | – | – | – | –
2 | c1ccc(-c2ccc(C(c3ccccc3)n3ccnc3)cc2)cc1 (centres undefined) [BIFONAZOLE] | – | – | – | – | – | – | – | – | – | – | – | – | – | – | – | – | 480 (≈ 149 µg/mL) | 640 (≈ 199 µg/mL) | 640 (≈ 199 µg/mL) | 800 (≈ 248 µg/mL) | MFC (Aspergillus niger [21]): 640 µM (≈ 199 µg/mL); MIC (Fulvia fulva [22]): 320 µM (≈ 99.3 µg/mL); MIC (Aspergillus versicolor [23]): 320 µM (≈ 99.3 µg/mL); MIC (Aspergillus flavus [24]): 480 µM (≈ 149 µg/mL); MIC (Aspergillus fumigatus [25]): 480 µM (≈ 149 µg/mL); MFC (Trichoderma viride [26]): 800 µM (≈ 248 µg/mL); MIC (Talaromyces funiculosus [27]): 640 µM (≈ 199 µg/mL); MFC (Penicillium ochrochloron [28]): 640 µM (≈ 199 µg/mL); MFC (Fulvia fulva [29]): 640 µM (≈ 199 µg/mL); MIC (Trichoderma viride [30]): 640 µM (≈ 199 µg/mL); MIC (Penicillium ochrochloron [31]): 480 µM (≈ 149 µg/mL); MFC (Aspergillus fumigatus [32]): 640 µM (≈ 199 µg/mL)
3 | CC(=O)N1CCN(c2ccc(OCC3COC(Cn4ccnc4)(c4ccc(Cl)cc4Cl)O3)cc2)CC1 (centres undefined) [KETOCONAZOLE] | – | – | – | – | – | – | – | – | – | – | – | – | – | – | – | – | 380 (≈ 202 µg/mL) | 950 (≈ 505 µg/mL) | 3800 (≈ 2020 µg/mL) | 950 (≈ 505 µg/mL) | MFC (Aspergillus niger [21]): 950 µM (≈ 505 µg/mL); MIC (Fulvia fulva [22]): 380 µM (≈ 202 µg/mL); MIC (Aspergillus versicolor [23]): 380 µM (≈ 202 µg/mL); MIC (Aspergillus flavus [24]): 2850 µM (≈ 1510 µg/mL); MIC (Aspergillus fumigatus [25]): 380 µM (≈ 202 µg/mL); MFC (Trichoderma viride [26]): 5700 µM (≈ 3030 µg/mL); MIC (Talaromyces funiculosus [27]): 380 µM (≈ 202 µg/mL); MFC (Penicillium ochrochloron [28]): 3800 µM (≈ 2020 µg/mL); MFC (Fulvia fulva [29]): 950 µM (≈ 505 µg/mL); MIC (Trichoderma viride [30]): 4750 µM (≈ 2520 µg/mL); MIC (Penicillium ochrochloron [31]): 3800 µM (≈ 2020 µg/mL); MFC (Aspergillus fumigatus [32]): 950 µM (≈ 505 µg/mL)
4 | CN[C@@H]1[C@H](O[C@H]2[C@H](O[C@H]3[C@H](O)[C@@H](O)[C@H](N=C(N)N)[C@@H](O)[C@@H]3N=C(N)N)O[C@@H](C)[C@]2(O)C=O)O[C@@H](CO)[C@H](O)[C@H]1O [STREPTOMYCIN] | 340 (≈ 198 µg/mL) | 340 (≈ 198 µg/mL) | 340 (≈ 198 µg/mL) | 170 (≈ 98.9 µg/mL) | 260 (≈ 151 µg/mL) | 170 (≈ 98.9 µg/mL) | 340 (≈ 198 µg/mL) | 520 (≈ 302 µg/mL) | 340 (≈ 198 µg/mL) | 40 (≈ 23.3 µg/mL) | 170 (≈ 98.9 µg/mL) | 90 (≈ 52.3 µg/mL) | 170 (≈ 98.9 µg/mL) | 170 (≈ 98.9 µg/mL) | 90 (≈ 52.3 µg/mL) | 170 (≈ 98.9 µg/mL) | – | – | – | – | –
